In ChEMBL document CHEMBL1137660, “Molecular and biochemical characterization of the chromosome-encoded class A beta-lactamase BCL-1 from Bacillus clausii” (Antimicrob Agents Chemother, 2007):

Legend:
[1] = Ratio of Kcat for Bacillus cereus beta-lactamase BcI to Kcat for Bacillus clausii NR beta-lactamase BCL1
[2] = Ratio of Kcat to Km for Bacillus clausii NR beta-lactamase BCL1 to ratio of Kcat/Km for Bacillus anthracis beta-lactamase Bla1
[3] = Ratio of Kcat for Bacillus clausii NR beta-lactamase BCL1 to Kcat for Bacillus cereus beta lactamase BcI
[4] = molecular target: T1, Beta-lactamase (Bacillus clausii) (UniProt A8RR46); assay: Activity of Bacillus clausii NR beta-lactamase BCL1 expressed in Escherichia coli BL21 (DE3) assessed as specific activity per mg of protein at 100 uM; details: Shouchella clausii
T1 sequence (whole entry): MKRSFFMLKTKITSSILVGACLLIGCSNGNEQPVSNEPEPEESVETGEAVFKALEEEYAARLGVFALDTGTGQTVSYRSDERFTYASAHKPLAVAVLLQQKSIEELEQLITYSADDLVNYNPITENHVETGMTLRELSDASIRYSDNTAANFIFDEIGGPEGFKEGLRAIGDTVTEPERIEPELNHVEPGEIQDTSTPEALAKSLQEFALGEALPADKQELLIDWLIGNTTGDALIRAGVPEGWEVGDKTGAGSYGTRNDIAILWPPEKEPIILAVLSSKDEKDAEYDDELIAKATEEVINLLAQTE
In short: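 Enzyme from E. coli BL21(DE3)(pET-BCL-1), induced with 0.4 mM IPTG at 37°C for 5 h in TS broth with amoxicillin and kanamycin. Cells were sonicated. Enzyme purified by S-Sepharose (50 mM phosphate, pH 6.5) then Q-Sepharose (20 mM Tris-HCl, pH 9; 0–1 M NaCl gradient). Protein by DC assay. Activity read with 100 μM cephalothin as substrate.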

[5] = molecular target: T1, Beta-lactamase (Bacillus clausii); assay: Induction of Bacillus clausii ATCC 21537 beta-lactamase BCL1 activity expressed in Escherichia coli BL21 (DE3) assessed as specific activity per mg of protein at 5 ug/ml; details: Shouchella clausii
In short: (§1)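 Induction in B. clausii NR and ATCC 21537 cultures using cefoxitin at 1 to 5 μg/ml as inducer. β-Lactamase activity of extracts read with 100 μM penicillin G as substrate and expressed per mg protein.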

[6] = molecular target: T1, Beta-lactamase (Bacillus clausii); assay: Induction of Bacillus clausii NR beta-lactamase BCL1 activity expressed in Escherichia coli BL21 (DE3) assessed as specific activity per mg of protein at 5 ug/ml; details: Shouchella clausii; in short: as §1

| SMILES | fold change (FC) [2] | fold change (FC) [3] | also measured |
| --- | --- | --- | --- |
| CC1(C)S[C@@H]2[C@H](NC(=O)Cc3ccccc3)C(=O)N2[C@H]1C(=O)O | 10 | – | Ratio [1]: 200 |
| CO/N=C(\C(=O)N[C@@H]1C(=O)N2C(C(=O)O)=C(COC(N)=O)CS[C@H]12)c1ccco1 | – | 100 | – |
| O=C(Cc1cccs1)N[C@@H]1C(=O)N2C(C(=O)[O-])=C(C[n+]3ccccc3)CS[C@H]12 | 2 | – | – |
| CC1(C)S[C@@H]2[C@H](NC(=O)[C@H](C(=O)O)c3ccsc3)C(=O)N2[C@H]1C(=O)O | 10 | – | – |
| CC1(C)S[C@@H]2[C@H](NC(=O)[C@H](N)c3ccc(O)cc3)C(=O)N2[C@H]1C(=O)O | 10 | – | – |
| CC(=O)OCC1=C(C(=O)O)N2C(=O)[C@@H](NC(=O)Cc3cccs3)[C@H]2SC1 | – | 100 | Activity [4]: 35 U |
| CO/N=C(\C(=O)N[C@@H]1C(=O)N2C(C(=O)O)=C(COC(C)=O)CS[C@H]12)c1csc(N)n1 | – | 100 | – |
| CCN1CCN(C(=O)N[C@@H](C(=O)N[C@@H]2C(=O)N3[C@@H]2SC(C)(C)[C@@H]3C(=O)O)c2ccccc2)C(=O)C1=O | 10 | – | – |
| CO/N=C(\C(=O)N[C@@H]1C(=O)N2C(C(=O)[O-])=C(C[n+]3cccc4c3CCC4)CS[C@H]12)c1csc(N)n1 | – | 500 | – |
| CO[C@@]1(NC(=O)Cc2cccs2)C(=O)N2C(C(=O)O)=C(COC(N)=O)CS[C@@H]21 | – | – | Activity [5]: 500 U; Activity [6]: 500 U |
